ChEMBL document CHEMBL3414463, “Discovery of potent and selective 8-fluorotriazolopyridine c-Met inhibitors” (J Med Chem, 2015)

Key:
[1] = target: T1, Hepatocyte growth factor receptor (Homo sapiens, UniProt P08581); assay: Inhibition of recombinant c-Met kinase domain (unknown origin) incubated for 30 mins using gastrin peptide substrate by HTRF assay
[2] = target: T1, Hepatocyte growth factor receptor; assay: Inhibition of HGF-stimulated c-Met autophosphorylation in serum starved human PC3 cells pre-incubated for 1 hr followed by human recombinant HGF stimulation for 10 mins by quantitative electrochemiluminescence immunoassay; type: cell-based, PC-3
Procedure, shortened: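 Serum-starved PC-3 cells (plated in high-glucose DMEM/10% FBS, then 16 h in low-glucose DMEM with 0.1% BSA) were treated with a 10-point inhibitor dilution for 1 h at 37 °C. Cells were then stimulated with 200 ng/mL recombinant human HGF for 10 min and lysed. Phospho-c-Met was captured with biotinylated anti-c-Met and 4G10 by electrochemiluminescence. IC50, n ≥ 2.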

Liver microsome [3] = assay: Stability in human liver microsomes assessed as compound turnover rate; type: ADME
Liver microsome [4] = assay: Stability in rat liver microsomes assessed as compound turnover rate; type: ADME
Cytochrome P450 2D6 = Cytochrome P450 2D6 (Homo sapiens, UniProt P10635); assay: Inhibition of CYP2D6 (unknown origin); type: ADME
Cytochrome P450 3A4 = Cytochrome P450 3A4 (Homo sapiens, UniProt P08684); assay: Inhibition of CYP3A4 (unknown origin); type: ADME
[5] = AUC (0 to infinity) in Sprague-Dawley rat at 2 mg/kg, po; type: ADME, organism-based; parameters: time infinity, dose 2 mg/kg, route oral; details: plasma
Procedure, shortened: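 Male Sprague-Dawley rats given 2.0 mg/kg orally in 2% (w/v) hydroxypropylmethylcellulose, 1% (w/v) Tween 80 in water, pH 2.2 (adjusted with HCl or MSA). Some inhibitors instead used 10% (v/v) dimethylacetamide in the same vehicle.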

T1 sequence (P08581 whole entry, the tested form may be a part): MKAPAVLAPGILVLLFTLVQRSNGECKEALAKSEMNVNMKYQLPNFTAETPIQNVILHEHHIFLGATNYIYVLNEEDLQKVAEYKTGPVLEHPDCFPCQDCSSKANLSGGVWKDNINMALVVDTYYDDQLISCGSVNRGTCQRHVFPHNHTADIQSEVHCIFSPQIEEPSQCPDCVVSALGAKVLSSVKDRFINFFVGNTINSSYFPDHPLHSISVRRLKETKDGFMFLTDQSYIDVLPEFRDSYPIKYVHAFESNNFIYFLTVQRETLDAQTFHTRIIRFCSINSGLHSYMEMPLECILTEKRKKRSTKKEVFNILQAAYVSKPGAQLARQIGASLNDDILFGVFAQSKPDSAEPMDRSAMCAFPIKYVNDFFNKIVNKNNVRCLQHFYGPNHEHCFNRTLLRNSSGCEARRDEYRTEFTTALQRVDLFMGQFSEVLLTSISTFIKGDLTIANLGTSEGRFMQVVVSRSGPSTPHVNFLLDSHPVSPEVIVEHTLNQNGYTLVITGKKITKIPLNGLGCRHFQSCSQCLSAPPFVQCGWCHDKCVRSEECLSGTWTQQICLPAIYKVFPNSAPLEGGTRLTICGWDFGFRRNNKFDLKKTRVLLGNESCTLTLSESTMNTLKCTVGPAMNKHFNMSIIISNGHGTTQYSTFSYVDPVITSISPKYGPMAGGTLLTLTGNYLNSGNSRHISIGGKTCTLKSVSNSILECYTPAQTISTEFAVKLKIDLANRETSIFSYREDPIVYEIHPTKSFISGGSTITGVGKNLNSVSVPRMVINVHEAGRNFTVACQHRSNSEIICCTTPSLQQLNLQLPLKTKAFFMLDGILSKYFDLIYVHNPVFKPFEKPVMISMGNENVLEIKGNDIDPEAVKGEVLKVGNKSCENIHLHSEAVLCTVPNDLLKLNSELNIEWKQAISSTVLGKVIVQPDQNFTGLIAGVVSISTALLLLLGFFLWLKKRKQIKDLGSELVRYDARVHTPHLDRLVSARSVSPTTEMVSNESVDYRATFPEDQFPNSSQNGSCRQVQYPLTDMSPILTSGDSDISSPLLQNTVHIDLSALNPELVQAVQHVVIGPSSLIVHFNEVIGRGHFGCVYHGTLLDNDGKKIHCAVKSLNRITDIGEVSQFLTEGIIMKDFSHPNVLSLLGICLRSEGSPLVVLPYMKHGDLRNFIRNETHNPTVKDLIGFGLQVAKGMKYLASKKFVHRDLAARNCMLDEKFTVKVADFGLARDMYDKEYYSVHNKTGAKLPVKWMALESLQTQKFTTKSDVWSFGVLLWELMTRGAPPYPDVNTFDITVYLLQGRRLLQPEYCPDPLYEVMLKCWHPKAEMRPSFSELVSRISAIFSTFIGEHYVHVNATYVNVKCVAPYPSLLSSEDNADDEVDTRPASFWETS
Cytochrome P450 3A4, sequence (P08684 whole entry): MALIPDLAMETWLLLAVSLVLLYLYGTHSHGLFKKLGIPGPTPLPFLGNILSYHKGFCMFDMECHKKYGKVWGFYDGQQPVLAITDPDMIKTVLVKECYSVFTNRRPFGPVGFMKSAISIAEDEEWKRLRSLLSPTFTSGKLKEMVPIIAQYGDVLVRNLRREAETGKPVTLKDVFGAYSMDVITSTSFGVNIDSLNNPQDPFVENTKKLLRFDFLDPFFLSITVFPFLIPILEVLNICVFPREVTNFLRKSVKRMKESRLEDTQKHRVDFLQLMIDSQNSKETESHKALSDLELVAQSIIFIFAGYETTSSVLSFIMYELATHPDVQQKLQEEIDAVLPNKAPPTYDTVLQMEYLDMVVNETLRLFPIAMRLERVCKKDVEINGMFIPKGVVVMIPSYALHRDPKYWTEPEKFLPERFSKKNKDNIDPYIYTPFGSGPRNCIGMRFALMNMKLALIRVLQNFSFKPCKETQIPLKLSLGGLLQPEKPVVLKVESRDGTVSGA
Cytochrome P450 2D6, sequence (P10635 whole entry): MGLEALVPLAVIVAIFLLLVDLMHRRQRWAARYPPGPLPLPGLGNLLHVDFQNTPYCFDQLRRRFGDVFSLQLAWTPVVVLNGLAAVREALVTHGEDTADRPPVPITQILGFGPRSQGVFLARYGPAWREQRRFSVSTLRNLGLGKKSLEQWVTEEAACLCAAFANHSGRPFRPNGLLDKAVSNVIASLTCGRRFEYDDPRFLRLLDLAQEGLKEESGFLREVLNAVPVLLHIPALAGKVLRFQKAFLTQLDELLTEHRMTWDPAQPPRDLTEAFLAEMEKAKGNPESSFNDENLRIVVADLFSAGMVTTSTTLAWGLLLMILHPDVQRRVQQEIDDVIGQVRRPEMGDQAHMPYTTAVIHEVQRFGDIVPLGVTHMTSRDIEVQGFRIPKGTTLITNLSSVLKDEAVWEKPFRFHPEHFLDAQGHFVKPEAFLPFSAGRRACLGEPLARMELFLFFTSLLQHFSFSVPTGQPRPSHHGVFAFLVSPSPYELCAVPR

- IC50 [1]: 12 nM
- IC50 [2]: 13 nM
- Stability (Liver microsome [3]): Stable
- Stability (Liver microsome [4]): Stable
- inhibition (INH) (Cytochrome P450 2D6): Not Active
- inhibition (INH) (Cytochrome P450 3A4): Not Active
- AUC(0-inf) [5]: > 386 µM·h
SMILES: COc1cnc2ccc(C(F)(F)c3nnc4c(F)cc(-c5cnn(C)c5)cn34)cc2c1
